High-throughput results as filed in PubChem.
Only some compounds are listed: those with a hit (about 2.3% of all), similar ones and a draw of the others.
TROY NFkB inh: TROY signaling inhibition. Q293 LMP1-TROYcd NF-kB luciferase reporter, 4 h. inhibition, % at 10 µM. hit rate 0.98% among 360,000;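 active means compounds whose plate-normalised and pattern-corrected inhibition of the luciferase reporter signal at the single screening dose is 50% or more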
FN deposition inh: fibronectin deposition inhibition; AH1F fibroblasts, Alexa488-fibronectin deposition fluorescence, overnight; inhibition, % at 12.6 µM; hit rate 0.086% among 350,000;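 active means mean inhibition across replicates of 30% or more, regardless of how many single replicates reach that level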;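 further: positive control wells lacked labelled fibronectin entirely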
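Test system: AH1F fibroblast monolayer depositing Alexa488-labelled fibronectin into matrix. Input: 10000 cells per well. Technique: fluorescence, ex 485 nm, em 525 nm. Buffer or medium: DMEM plus 2% serum, read in PBS. Timing: 1 h cell adhesion before compound, then overnight fibronectin incubation. Compound: single dose, pinned. Read-out basis: inhibition from reduced deposited-fibronectin fluorescence.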
EWS-Fli block: blocks EWS/Fli oncoprotein-driven transcription; A673 NR0B1-luciferase reporter, viability-normalised; inhibition, % at 12.6 µM; hit rate 0.67% among 350,000; AID 651661;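 active means mean inhibition of at least 50% after viability correction, with every replicate also passing that limit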;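 further: firefly luciferase signal divided by Alamar Blue viability fluorescence both relative to DMSO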
TWEAK-Fn14 inh: TWEAK-Fn14 signaling inhibition. TWEAK-stimulated Fn14 reporter cells, luciferase luminescence, 8 h. inhibition, % at 10 µM. hit rate 2% among 360,000; in the data active means inhibition above about 50%
XiGFP reactiv: activators of X-chromosome reactivation in mouse fibroblasts; activation, % at 7.58 µM; hit rate 0.055% among 360,000; XiGFP mouse fibroblasts, % GFP-positive cells imaging, 3 d; cells co-treated with 5-aza-dC sensitizer; scaled so ellipticine positive control = 100%;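 active means mean normalized replicate activation at least 10% and every replicate at or above 10%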;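 further: 0% = median of on-plate neutral control wells and 100% = ellipticine 6 µM median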
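Material: XiGFP fibroblasts, SV40-immortalized; Buffer or medium: DMEM containing 5-aza-dC; Compound dosing: single point; Times: 3 days compound exposure.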
LGR2 antag: blocks bursicon-induced cAMP signaling via Drosophila LGR2; HEK293 LGR2, CRE-luciferase, bursicon-stimulated, 4 h; inhibition, % at 9.99 µM; hit rate 0.35% among 380,000; AID 720647;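 active means drop in luminescence signal, shown as inhibition above about 50% in the replicate tests, limit read from the data, passing the limit was not always enough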;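 further: agonist challenge used bursicon conditioned medium at about half maximal strength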
The depositor's hits bear a star; x = no result shown.

SMILES	TROY NFkB inh	FN deposition inh	EWS-Fli block	TWEAK-Fn14 inh	XiGFP reactiv	LGR2 antag
CC(=O)N/C(=N\c1nc(C)cc(C)n1)Nc1ccc2ccccc2c1	77*	-2	-2	74*	0	9
C=C1CC2(OC1=O)c1ccccc1CCc1ccccc12	51*	20	52*	34	0	76*
COc1cccc(/C=N/Nc2nc3ccccc3[nH]2)c1O	-17	6	-56	24	6	-41
CCN(CC)S(=O)(=O)c1cccc(NC(=O)c2ccc(-n3nc(C)cc3C)cc2)c1	48	-4	x	60*	0	33
O=C(/C=C/c1cccc([N+](=O)[O-])c1)NCCSCc1c(Cl)cccc1Cl	-11	-4	-5	2	0	-9
C[C@H](CO)N1C[C@H](C)[C@@H](CN(C)Cc2cccnc2)Oc2ncc(-c3ccccc3)cc2C1=O	x	-2	-4	x	-1	-7
CN(C)C(=O)C[C@H]1C[C@@H]2c3cc(NS(=O)(=O)c4ccccc4)ccc3O[C@@H]2[C@H](CO)O1	x	3	1	x	0	-37
COc1ccc2nc(SCC(=O)NC3CCCC3)c(C)cc2c1	2	7	55*	11	0	3
Cc1ccc(NC(=O)C(=Cc2ccc(C(=O)O)cc2)C(=O)Nc2ccc(C)cc2C)c(C)c1	-25	x	x	70*	x	x
CCC(=O)Nc1ccc(C(=O)Cn2ncc(Cl)c(Cl)c2=O)cc1	17	8	0	76*	2	9
COc1ccc(C(=O)N2CCNC(=O)C2CC(=O)Nc2ccc(C)cc2)cc1 (stereo unspecified)	-6	-8	-4	55*	0	15
CC(C)(C)c1ccc(/C=C2\SC(=O)N(CCNC(=O)c3cccc(S(=O)(=O)N4CCOCC4)c3)C2=O)cc1	84*	x	x	93*	x	x
Cc1ccc(C(=O)NCc2ccccn2)cc1NC1=NC2CS(=O)(=O)CC2S1 (stereo unspecified)	-3	1	-11	12	22*	-6
COC(=O)C1=C(C)N(Cc2ccccc2C(F)(F)F)C(=NCc2ccc(C(F)(F)F)cc2)NC1c1ccc(C(F)(F)F)cc1 (stereo unspecified)	x	11	-4	x	0	-12
O=C(Nc1ccccc1F)N1C[C@H]2[C@@H](c3ccccc31)[C@@H](CO)N2C(=O)C1CCCCC1	x	x	-114	x	0	-8
COc1ccc(-c2cc(C(=O)Nc3cccc(O)c3)no2)cc1	31	3	69*	67*	0	35
O=C(O)CSc1cc(NS(=O)(=O)c2ccc(Br)cc2)c2ccccc2c1O	-15	6	-7	98*	0	1
COc1ccccc1S(=O)(=O)N[C@@H]1CC[C@H](CCNC(=O)C2CCCC2)O[C@@H]1CO	x	-11	11	x	0	0
CN(C)c1ccc(C(=O)n2nnc3ccccc32)cc1	7	-7	x	94*	x	x
CC(=O)Nc1ccc(-c2ccnc3c2CC(C(=O)NCc2ccco2)O3)cc1 (stereo unspecified)	28	18	62*	-8	1	-10
O=C(COC(=O)CCN1C(=O)/C(=C\C=C\c2ccccc2)SC1=S)Nc1ccc(Br)cc1	21	10	40	21	0	-7
O=C(C[C@@H]1C=C[C@H](NS(=O)(=O)c2ccc(F)cc2)[C@H](CO)O1)NC1CCCCC1	x	x	0	x	0	6
CCC(=O)N1CC2(C1)CN(C(C)=O)[C@@H](CO)c1[nH]c3cc(OC)ccc3c12	x	x	-4	x	0	-1
C[C@@H]1CCCCO[C@@H](CN(C)C(=O)C2CCCCC2)[C@H](C)CN([C@@H](C)CO)C(=O)c2cc(NS(=O)(=O)c3cn(C)cn3)ccc2O1	x	x	0	x	0	-10
CCCC(=O)Nc1ccc(C(=O)n2nnc3ccccc32)cc1	-3	-13	x	7	x	x
SMILES	TROY NFkB inh	FN deposition inh	EWS-Fli block	TWEAK-Fn14 inh	XiGFP reactiv	LGR2 antag
CC(=O)c1cn(CCOc2cc(C)ccc2C)c2ccccc12	0	8	29	100*	0	13
COc1ccccc1C#Cc1ccc2c(c1)O[C@@H](CN(C)Cc1ccccc1)[C@H](C)CN([C@H](C)CO)S2(=O)=O	x	x	32	x	0	5
O=C(Nc1ccccc1)C1=C[C@@H](c2csc3ccccc23)C[C@@H](OCc2ccc(CO)cc2)O1	76*	5	7	-16	-1	12
O=C(Nc1nc(-c2cccs2)cs1)c1cccc(S(=O)(=O)N2CCCCCC2)c1	20	-13	x	10	x	x
CC(=O)Nc1nc(C)c(-c2csc(Nc3cccc([N+](=O)[O-])c3)n2)s1	37	x	x	59*	x	16
COc1ccc(-n2ncc3c(N(C)C4CCCCC4)ncnc32)cc1	91*	-5	78*	104*	0	94*
C[C@@H]1CN([C@H](C)CO)C(=O)c2cc(NC(=O)NC3CCCCC3)ccc2O[C@@H](C)CCCCO[C@@H]1CN(C)Cc1ccccc1	x	x	6	x	0	-10
CC(C)(C)C(=O)Cn1ncc(N2CCOCC2)c(Cl)c1=O	-14	1	8	1	0	-32
O=C(c1ccncc1)N1CC(=O)N2[C@H](C1)[C@@H](c1ccc(-c3ccccc3)cc1)[C@@H]2CO	x	x	54*	x	0	-13
